{
  "source": "paper PMC9998565",
  "about": "(Clinical Pharmacokinetics, 2023)",
  "key": {"[1]": {"system": "patients with HF with reduced ejection fraction", "settings": "vericiguat 10 mg once daily; cited from earlier work"}, "[2]": {"system": "healthy white male volunteers", "assay": "Hemodynamic profile", "type": "in vivo, human", "how_it_was_run": "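Healthy men took test compound 10 mg or placebo once daily for 16 days, with a second test compound (25, 50, 100 mg) ~2 h later on days 13–15. After 15 min supine, seated then standing (2 min) SBP, DBP and HR were taken from 1.25 to ~5 h post-dose on days 0 and 12–15. Baseline was the mean of four seated pre-co-dose values. ANCOVA was run per dose; standing data were descriptive.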"}, "[3]": {"settings": "cited from earlier work"}, "[4]": {"assay": "Vericiguat pharmacokinetics in plasma", "type": "in vivo, human", "how_it_was_run": "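Test compound was 10 mg once daily after breakfast. Lithium-heparin plasma was sampled pre-dose and at 0.5–15 h on days 12–15, plus 24 h on day 16. A labelled internal standard was added, then automated acetonitrile/ammonium acetate/formic acid precipitation and validated LC. QC accuracy was 93.88–101.33% and CV 1.24–2.58%; storage was −20 °C, analysis within 36 days. Log AUC(0–24) and Cmax were analysed by ANOVA (administration, subject).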"}, "[5]": {"system": "healthy white male volunteers", "assay": "Safety and tolerability", "type": "in vivo, human", "how_it_was_run": "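Safety covered AEs, coded by MedDRA 19.0; an AE counted as treatment-emergent if it began or worsened from first dose to 30 days post-treatment, and investigators judged relatedness. Fasting haematology, chemistry, coagulation and urinalysis were collected at screening, pre-dose days 0 and 12–15, day 16 and follow-up. Vital signs and ECGs were taken after 15 min supine rest, pre-dose and 5.5 h post-dose (day 12 pre-dose only). All dosed subjects were included.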"}, "healthy subjects": {"system": "healthy subjects", "settings": "cited from earlier work"}, "[6]": {"system": "patients with pulmonary arterial hypertension", "settings": "12 weeks, riociguat 1.0–2.5 mg with sildenafil 20 mg three times daily; cited from earlier work"}, "[7]": {"assay": "Sildenafil pharmacokinetics in plasma", "type": "in vivo, human", "how_it_was_run": "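For the co-administered compound, plasma (EDTA K3) was drawn 3, 4, 6, 8, 12 and 24 h after test compound/placebo on days 13–15, with dosing at 2 h. Processing used a deuterated internal standard and methyl tert-butyl ether liquid-liquid extraction, then a validated LC assay. Samples were stored at −20 °C and analysed within 38 days. Log AUC(0–22) and Cmax went through ANOVA per dose; the test/placebo ratio was given with 90% CIs.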"}, "[8]": {"settings": "ANCOVA, day 14, both groups + sildenafil 50 mg"}, "[9]": {"settings": "during treatment with sildenafil, days 13–15"}, "[10]": {"settings": "whole study, both groups also received sildenafil on days 13–15"}},
  "data": [
    {"compound": "COC(=O)Nc1c(N)nc(-c2nn(Cc3ccccc3F)c3ncc(F)cc23)nc1N", "note": "[Vericiguat]", "values": [
      {"measurement": "Composite endpoint of death from cardiovascular causes or hospitalization for HF, hazard ratio", "setting": "[1]", "value": 0.90},
      {"measurement": "Change in seated HR, LS mean difference ‘vericiguat-placebo’", "setting": "[2]; ANCOVA, day 13, both groups + sildenafil 25 mg", "value": 0.96, "unit": "bpm"},
      {"measurement": "Change in seated HR, LS mean difference ‘vericiguat-placebo’", "setting": "[2]; [8]", "value": 0.81, "unit": "bpm"},
      {"measurement": "Change in seated SBP, LS mean difference ‘vericiguat-placebo’", "setting": "[2]; [8]", "value": 1.36, "unit": "mmHg"},
      {"measurement": "Change in seated HR, LS mean difference ‘vericiguat-placebo’", "setting": "[2]; ANCOVA, day 15, both groups + sildenafil 100 mg", "value": 1.38, "unit": "bpm"},
      {"measurement": "Maximum SBP when seated or standing", "setting": "[2]; day 0", "value": 143, "unit": "mmHg"},
      {"measurement": "Minimum SBP when standing", "setting": "[2]; day 0", "value": 97, "unit": "mmHg"},
      {"measurement": "Standing HR", "setting": "[2]; day 0", "value": "54–108 bpm"},
      {"measurement": "Maximum SBP when seated or standing", "setting": "[2]; day 12", "value": 141, "unit": "mmHg"},
      {"measurement": "Minimum SBP when standing", "setting": "[2]; day 12", "value": 93, "unit": "mmHg"},
      {"measurement": "Standing HR", "setting": "[2]; day 12", "value": "53–102 bpm"},
      {"measurement": "Range of standing HR values", "setting": "[2]; day 13, with sildenafil 25 mg", "value": "54–114 bpm"},
      {"measurement": "Range of standing HR values", "setting": "[2]; day 14, with sildenafil 50 mg", "value": "54–119 bpm"},
      {"measurement": "Range of standing HR values", "setting": "[2]; day 15, with sildenafil 100 mg", "value": "53–127 bpm"},
      {"measurement": "Minimum standing SBP", "setting": "[2]; days 13–15, with sildenafil", "value": "81–91 mmHg"},
      {"measurement": "Half-life", "setting": "[3]", "value": "20 to 30", "unit": "h"},
      {"measurement": "Onset (time after intake)", "setting": "[3]; intake with food as recommended", "value": "~ 4 h"},
      {"measurement": "Time to achieve maximum plasma concentration (Cmax)", "setting": "[3]; steady state, after intake", "value": "approximately 4 h"},
      {"measurement": "Effect of co-administration of sildenafil on vericiguat pharmacokinetics", "setting": "[4]; sildenafil 25–100 mg", "value": "did not affect"},
      {"measurement": "Time at which vericiguat Cmax values were reached post-administration", "setting": "[4]; vericiguat 10 mg once daily, days 12–15", "value": "about 3 h"},
      {"measurement": "TEAEs of mild intensity", "setting": "[5]; by treatment group, whole study", "value": 81.3, "unit": "%"},
      {"measurement": "Subjects with dyspepsia (TEAE)", "setting": "[5]; days 0–12, vericiguat group", "value": 25.0, "unit": "%"},
      {"measurement": "Subjects with gastrointestinal disorders (TEAE)", "setting": "[5]; days 0–12, vericiguat group", "value": 31.3, "unit": "%"},
      {"measurement": "Subjects with head discomfort (TEAE)", "setting": "[5]; [9]", "value": "up to 13.3%"},
      {"measurement": "Subjects with headache (TEAE)", "setting": "[5]; [9]", "value": "up to 21.4%"},
      {"measurement": "Effects on ECG parameters, including the QT interval", "setting": "[5]; in vivo", "value": "no relevant effects"},
      {"measurement": "Subjects reporting at least one TEAE", "setting": "[5]; [10]", "value": "All subjects"},
      {"measurement": "Subjects with at least one sildenafil-related TEAE", "setting": "[5]; [10]", "value": 87.5, "unit": "%"},
      {"measurement": "Subjects with at least one vericiguat-related TEAE", "setting": "[5]; [10]", "value": 62.5, "unit": "%"},
      {"measurement": "Increases in HR", "setting": "healthy subjects; healthy subjects, vericiguat 5–15 mg over several days", "value": "4–10 bpm"}
    ]},
    {"compound": "COC(=O)N(C)c1c(N)nc(-c2nn(Cc3ccccc3F)c3ncccc23)nc1N", "note": "[riociguat]", "values": [
      {"measurement": "Cmax at (time after intake)", "setting": "[3]", "value": "1 to 1.5", "unit": "h"},
      {"measurement": "Half-life", "setting": "[3]", "value": "7 to 12", "unit": "h"},
      {"measurement": "Standing SBP after dosing lower than with placebo", "setting": "[6]", "value": "approximately 10 mmHg"}
    ]},
    {"compound": "CCCc1nn(C)c2c(=O)[nH]c(-c3cc(S(=O)(=O)N4CCN(C)CC4)ccc3OCC)nc12", "note": "[Sildenafil]", "values": [
      {"measurement": "Dose dependency of BP-reducing effect", "setting": "[2]; 25, 50, 100 mg, placebo group", "value": "no clear dose dependency"},
      {"measurement": "Mean decreases from baseline in BP", "setting": "[2]; after single doses of sildenafil on days 13–15, placebo group", "value": "≤ 5.3", "unit": "mmHg"},
      {"measurement": "Mean maximum decreases in BP", "setting": "[2]; days 13–15, placebo group", "value": "≤ 11.0", "unit": "mmHg"},
      {"measurement": "Terminal half-life", "setting": "[3]", "value": "about 4 h"},
      {"measurement": "Time to achieve Cmax", "setting": "[3]", "value": "1 to 2", "unit": "h"},
      {"measurement": "Increase in sildenafil AUC(0–22), vericiguat group compared with placebo group", "setting": "[7]; across sildenafil 25–100 mg", "value": "13–22%"},
      {"measurement": "Increase in sildenafil Cmax, vericiguat group compared with placebo group", "setting": "[7]; across sildenafil 25–100 mg", "value": "14–20%"},
      {"measurement": "Increase in sildenafil AUC(0–22) with co-administration of vericiguat", "setting": "[7]; sildenafil 25 mg", "value": 22.4, "unit": "%"},
      {"measurement": "Increase in sildenafil Cmax with co-administration of vericiguat", "setting": "[7]; sildenafil 25 mg", "value": 14.2, "unit": "%"},
      {"measurement": "Increase in sildenafil AUC(0–22) with co-administration of vericiguat", "setting": "[7]; sildenafil 50 mg", "value": 17.1, "unit": "%"},
      {"measurement": "Increase in sildenafil Cmax with co-administration of vericiguat", "setting": "[7]; sildenafil 50 mg", "value": 20.4, "unit": "%"},
      {"measurement": "Increase in sildenafil AUC(0–22) with co-administration of vericiguat", "setting": "[7]; sildenafil 100 mg", "value": 13.0, "unit": "%"},
      {"measurement": "Increase in sildenafil Cmax with co-administration of vericiguat", "setting": "[7]; sildenafil 100 mg", "value": 17.1, "unit": "%"},
      {"measurement": "Time required to achieve the geometric mean Cmax of sildenafil", "setting": "[7]; sildenafil 100 mg, day 15, co-administered with vericiguat", "value": 2, "unit": "h"},
      {"measurement": "Time required to achieve the geometric mean Cmax of sildenafil", "setting": "[7]; sildenafil 100 mg, day 15, with placebo", "value": 1, "unit": "h"},
      {"measurement": "Increase in sildenafil exposure when co-administered with vericiguat", "setting": "[7]; sildenafil 25–100 mg", "value": "≤ 22", "unit": "%"},
      {"measurement": "Mean maximum decrease in DBP", "setting": "healthy subjects; healthy volunteers", "value": 5.3, "unit": "mmHg"},
      {"measurement": "Mean maximum decrease in SBP", "setting": "healthy subjects; healthy volunteers", "value": 8.3, "unit": "mmHg"}
    ]}
  ]
}
